NR2E3 ag-1 – NR2E3 agonists in two-hybrid cells, primary screen, cell-based, luminescence, CHO-S, Gal4-NCOR/VP16-NR2E3 | Photoreceptor-specific nuclear receptor (Homo sapiens), Q9Y5X4 | luciferase | inhibition of corepressor binding, % at 3.98 µM | hit rate 0.35% among 360,000;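 active = inhibition above the mean of all tested compounds plus 3 SD, cut at about 70% in these data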;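 note: higher means lower luciferase signal from less NR2E3 corepressor binding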
Target sequence (Q9Y5X4 whole entry, looked up, the tested form may be a part): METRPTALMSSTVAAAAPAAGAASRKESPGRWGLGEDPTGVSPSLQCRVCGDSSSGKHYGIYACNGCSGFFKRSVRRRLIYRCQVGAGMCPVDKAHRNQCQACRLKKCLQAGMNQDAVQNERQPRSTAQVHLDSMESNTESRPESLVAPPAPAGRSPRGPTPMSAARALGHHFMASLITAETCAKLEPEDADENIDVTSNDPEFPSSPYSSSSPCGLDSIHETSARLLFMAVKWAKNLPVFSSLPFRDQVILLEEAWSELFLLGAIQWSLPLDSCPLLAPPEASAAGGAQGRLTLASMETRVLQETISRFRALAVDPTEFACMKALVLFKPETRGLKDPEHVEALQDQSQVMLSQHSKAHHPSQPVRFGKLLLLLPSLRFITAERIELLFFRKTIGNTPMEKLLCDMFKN
FXN GAA850 act – FXN promoter activators, primary screen, cell-based, luciferase luminescence, HEK293 lucGAA850 | hit rate 0.56% among 360,000 | activation, % at 6 µM | HEK293 lucGAA850 FXN promoter luciferase reporter, 24 h; percent of 10 µM SAHA response;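 active = activation above the average of all compounds screened plus 3 SD, cutoff fixed separately per campaign, cut at about 7.5% in these data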
V-ATPase pH – regulators of yeast V-ATPase proton pumping, primary screen, pHLuorin cytosolic pH fluorescence | hit rate 0.37% among 350,000 | AID 504577, 2011 | response, % at 10 µM | S. cerevisiae; in the data active = response mostly above about 7.3%, no sharp cut-off; inactive = mostly below about 5.4%; note: actives read high
GalR3 antagonist – GalR3 antagonists in HEK293 cells, primary screen, cell-based, fluorescence readout | inhibition, % at 3 µM | Galanin receptor type 3 (Homo sapiens), O60755 | HEK293 GalR3-CNG cAMP membrane potential fluorescence; galR3 body fused to GalR1 C-terminus | AID 651719, 2012 | hit rate 0.44% among 360,000;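 active = inhibition above the screen-wide average plus 3 SD, cut at about 13% in these data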;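 note: forskolin and galanin both at EC90 stimulate the cells; cAMP rise reported by CNG channel membrane potential dye signal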
NR2E3 ag-2 – inhibitors of NR2E3-RetCOR corepressor binding, primary screen, NR2E3 agonist project, biochemical, TR-FRET, GST-NR2E3, biotin-RetCOR. 1536-well. inhibition of corepressor binding, % at 4.78 µM. hit rate 0.12% among 320,000. AID 2300, 2010;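 active = percent inhibition above the cutoff of mean plus 3 SD of all tested compounds, set per screening campaign, cut at about 20% in these data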
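System: GST-tagged NR2E3 plus biotinylated RetCOR corepressor; Buffer or medium: pH 7.5 Tris-based buffer; Probe or stimulus: RetCOR corepressor, biotinylated, 7 nM; Doses: compound at 4.8 µM, single dose; Schedule: 5 h incubation at 4 °C; Technique: time-resolved FRET; Evaluation: percent inhibition of TR-FRET ratio; Replication: one well per compound, singlicate testing.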
HIV Env fusion – inhibitors of HIV-1 Env-driven cell-cell fusion, primary screen, HeLa-JRFL effector, CEM21 target cells, luciferase | inhibition, % at 12.3 µM | hit rate 1.1% among 360,000 | AID 651610, 2012;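 active = mean replicate inhibition score of at least 50 and every replicate individually at or above 50; inconclusive = only one of the two criteria met; inactive = mean below 50 and not all replicates reaching 50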
A number is an active result; [ ] = another dose, or the depositor's remark. Shown are actives, neighbours in structure and some others; about 2.2% of the full set was active somewhere.

`O=S(=O)(N[C@@H]1CC[C@H](CCn2cc(C3CC3)nn2)O[C@H]1CO)c1ccc(F)cc1` gave HIV Env fusion inactive.
For Cc1cc(Sc2nnc(N)s2)c2ccccc2n1 the results were NR2E3 ag-1 inactive, FXN GAA850 act inactive, V-ATPase pH inactive, GalR3 antagonist inactive, NR2E3 ag-2 inactive and HIV Env fusion inactive.
For Cc1ccc(-c2cnc3c(c2)C(=O)N([C@H](C)CO)C[C@@H](C)[C@@H](CN(C)C(=O)c2cccnc2)O3)cc1 the results were HIV Env fusion inactive.
`COc1ccc([C@@H](OC(=O)Nc2ccc(SC)cc2)[C@@H](CCO)OC)cc1O` gave HIV Env fusion inactive.
`O=C(Nc1ccc2c(c1)[C@H]1C[C@H](CC(=O)N3CCCCC3)O[C@@H](CO)[C@H]1O2)C1CCOCC1` gave HIV Env fusion inactive.
Screening CCCCc1c(-c2ccccc2OC)ncn1Cc1ccc(C)cc1 returned GalR3 antagonist inactive and HIV Env fusion 61.
Cc1ccc(S(=O)(=O)N2CCCCC2)cc1NC(=O)c1cc2ccccc2o1 was read as NR2E3 ag-1 inactive, FXN GAA850 act inactive, V-ATPase pH 27, GalR3 antagonist inactive, NR2E3 ag-2 inactive and HIV Env fusion inconclusive.
For C[C@H]1CCCCO[C@H](CN(C)C(=O)Nc2ccc(C(F)(F)F)cc2)[C@@H](C)CN([C@@H](C)CO)C(=O)c2cc(N(C)C)ccc2O1 the results were HIV Env fusion inactive.
Screening COc1ccc2[nH]c(=O)c3c(c2c1)OC(C)(C)C=C3 returned NR2E3 ag-1 inactive, FXN GAA850 act inactive, V-ATPase pH inactive, GalR3 antagonist inactive, NR2E3 ag-2 inactive and HIV Env fusion 136.
For C[C@H]1CCCCO[C@H](CN(C)C(=O)Nc2ccc3c(c2)OCO3)[C@@H](C)CN([C@@H](C)CO)C(=O)c2cc(NC(=O)NC3CCCCC3)ccc2O1 the results were HIV Env fusion inactive.
Screening Nc1nc2c(ncn2C2C[C@H](O)[C@@H](CO)O2)c(=O)[nH]1 (stereo partly drawn) returned NR2E3 ag-1 inactive, FXN GAA850 act inactive, V-ATPase pH inactive, NR2E3 ag-2 inactive and HIV Env fusion inactive.
Screening COc1ccc(NC(=O)Nc2ccc3c(c2)C(=O)N([C@H](C)CO)C[C@@H](C)[C@@H](CN(C)S(=O)(=O)c2ccccc2)OCCCC[C@H](C)O3)cc1 returned HIV Env fusion inactive.
C[n+]1ccc(/C=C/c2c[nH]c3ccc(F)cc23)cc1 was read as NR2E3 ag-1 inactive, FXN GAA850 act inactive, V-ATPase pH inactive, GalR3 antagonist inactive and HIV Env fusion 59.
`N#C[C@H]1[C@@H](c2ccc(-c3cccc(F)c3)cc2)[C@H](CO)N1C(=O)NC1CCCC1` gave HIV Env fusion inactive.
Screening CCn1c(=O)c([N+](=O)[O-])c(NCCc2ccccc2)c2ccccc21 returned NR2E3 ag-1 inactive, FXN GAA850 act inactive, V-ATPase pH 8.5 and NR2E3 ag-2 inactive.
C[C@H]1CN([C@@H](C)CO)S(=O)(=O)c2ccc(C3=CCCCC3)cc2O[C@@H]1CN(C)C(=O)C1CCCCC1 was read as HIV Env fusion inactive.
For Nc1ccc(O)cc1C(=O)OCC(=O)c1ccc(C2CCCCC2)cc1 the results were NR2E3 ag-1 inactive, FXN GAA850 act inactive, V-ATPase pH inactive, GalR3 antagonist inactive, NR2E3 ag-2 inactive and HIV Env fusion 84.
COc1nc(Nc2ccccc2F)nc(OC)n1 was read as NR2E3 ag-1 inactive, FXN GAA850 act inactive, V-ATPase pH inactive, GalR3 antagonist inactive, NR2E3 ag-2 inactive and HIV Env fusion inactive.
For C[C@@H]1CCCCO[C@@H](CN(C)C(=O)Nc2cccc3ccccc23)[C@H](C)CN([C@H](C)CO)C(=O)c2cc(NS(=O)(=O)c3cccs3)ccc2O1 the results were HIV Env fusion inactive.
For COc1ccc(S(=O)(=O)n2ccc(-c3ccc(OCCN(C)c4ccccn4)cc3)n2)cc1 the results were NR2E3 ag-1 inactive, FXN GAA850 act inactive, V-ATPase pH inactive, GalR3 antagonist inactive, NR2E3 ag-2 inactive and HIV Env fusion 75.
For CO[C@H](CN(C)S(=O)(=O)c1cccc(Cl)c1)[C@@H](C)CN([C@H](C)CO)S(=O)(=O)c1ccc(Cl)cc1 the results were HIV Env fusion inactive.
CCOC(=O)/C=C1\Nc2ccccc2SC1=O was read as NR2E3 ag-1 inactive, FXN GAA850 act inactive, V-ATPase pH inactive, GalR3 antagonist inactive, NR2E3 ag-2 inactive and HIV Env fusion 113.
For C[C@H]1CCCCO[C@H](CN(C)Cc2ccc(Cl)c(Cl)c2)[C@@H](C)CN([C@@H](C)CO)C(=O)c2cc(NC(=O)CCC(F)(F)F)ccc2O1 the results were HIV Env fusion 79[16.7 µM].
`N#C[C@@H]1[C@H](c2ccc(-c3ccccc3F)cc2)[C@@H](CO)N1C(=O)c1ccccn1` gave HIV Env fusion 57[16.7 µM].
`C[C@H](CO)N1C[C@H](C)[C@H](CN(C)S(C)(=O)=O)OCc2ccccc2-c2c(n(C)c3ccccc23)C1=O` gave NR2E3 ag-1 inactive, FXN GAA850 act inactive, V-ATPase pH inactive, GalR3 antagonist inactive and HIV Env fusion inactive.
Screening COc1ccc2c(c1)[C@]1(C(=O)N2C)C2=C(CCCC2=O)Oc2cc(C)oc(=O)c21 returned GalR3 antagonist inactive and HIV Env fusion 65.
For O=C(/C=C/c1cc(Br)ccc1O)c1ccco1 the results were NR2E3 ag-1 inactive, FXN GAA850 act inactive, V-ATPase pH inactive, GalR3 antagonist 28, NR2E3 ag-2 inactive and HIV Env fusion inactive.
`CCCNC(=O)Nc1ccc2c(c1)OC[C@H](C)N(Cc1ccc(-c3ccccn3)cc1)C[C@H](C)[C@@H](OC)CN(C)C2=O` gave HIV Env fusion inactive.
For CCNC(=O)N(C)C[C@H]1N[C@@](C)(C(=O)OC)[C@H]2C(=O)N(Cc3ccccc3)C(=O)[C@@H]12 the results were NR2E3 ag-1 inactive, FXN GAA850 act inactive, V-ATPase pH inactive, GalR3 antagonist inactive and HIV Env fusion inactive.
Screening Cn1c(SCC(=O)N2CCN(c3cccc(Cl)c3)CC2)nnc1-c1ccncc1 returned NR2E3 ag-1 inactive, FXN GAA850 act inactive, V-ATPase pH inactive, GalR3 antagonist inactive, NR2E3 ag-2 inactive and HIV Env fusion 98.
`C[C@@H]1CN([C@H](C)CO)C(=O)c2cc(NS(C)(=O)=O)ccc2O[C@@H](C)CCCCO[C@H]1CN(C)CC1CC1` gave HIV Env fusion inactive.
Screening CN1C(=O)c2cc(NC(=O)c3cccs3)ccc2OC[C@@H]2O[C@@H](CC(=O)N3CCCCC3)CC[C@@H]21 returned HIV Env fusion inactive.

Screens as filed in PubChem BioAssay.
